Assay results as given in ChEMBL document CHEMBL1156266, “Antisense oligonucleotides containing conformationally constrained 2',4'-(N-methoxy)aminomethylene and 2',4'-aminooxymethylene and 2'-O,4'-C-aminomethylene bridged nucleoside analogues show improved potency in animal models” (J Med Chem, 2010).
Calls of active or inactive are those of the source. The rule behind the calls is not given here.

Tests used:
Mus musculus [1] = assay: Reduction in PTEN mRNA expression in ip dosed BALB/c mouse liver administered twice a week for 3 weeks measured after 72 hrs of last dose by RT-PCR analysis; type: functional
Procedure, shortened: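 Male Balb/c mice, 6-week-old, ASO in PBS ip twice weekly for 3 weeks, four dose levels. Killed 72 h after last dose. Liver homogenized in guanidine isothiocyanate buffer, RNA column-purified. PTEN RNA by fluorescence qRT-PCR, normalized to cyclophilin A. Errors are SD.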

Nucleic Acid = assay: Binding affinity to mouse PTEN mRNA assessed as melting temperature at 4 uM by thermal denaturation assay; type: nucleic-acid assay
Procedure, shortened: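 Duplex with complementary length-matched RNA; UV absorbance versus temperature curves in 100 mM Na+, 10 mM phosphate, 0.1 mM EDTA, 4 μM each strand. Tm is the average of two experiments.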

[2] = Reduction in PTEN mRNA expression in mouse bEND.3 cells after 24 hrs by qRT-PCR analysis; type: functional, cell-based; details: for IC50: BEND3, 24 h
Procedure, shortened: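 bEnd.3 cells in DMEM/10% FBS, seeded at 1 × 10^4 cells/well the day before. Transfected 4 h at 37 °C with Lipofectin 3 μg/mL in OptiMEM, eight 1:2 dilutions (40 nM to 312.5 pM), then refed with complete medium for 24 h. PTEN RNA by qRT-PCR, normalized to cyclophilin A, as % untreated control. Triplicate plates. IC50 from sigmoidal fit, top 100%, bottom 0%.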

Mus musculus [3] = assay: Reduction in PTEN mRNA expression in BALB/c mouse liver at 37 mg/kg, ip administered once a week for 3 weeks measured after 72 hrs of last dose by RT-PCR analysis; type: functional, organism-based; set-up: dose 37 mg/kg
Mus musculus [4] = assay: Toxicity in BALB/c mouse assessed as effect on liver weight at 0.5 to 14.8 mg/kg, ip administered twice a week for 3 weeks measured after 72 hrs of last dose; type: organism-based; set-up: dose 0.5-14.8 mg/kg, route intraperitoneal; details: in vivo
Procedure, shortened: (§1)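 Male Balb/c mice, ip ASO in PBS twice weekly for 3 weeks at four dose levels. Body weight recorded before each dose. Killed 3 days after last dose. Organ weights normalized to body weight, expressed relative to the saline-treated group.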

Mus musculus [5] = assay: Toxicity in BALB/c mouse assessed as effect on kidney weight at 0.5 to 14.8 mg/kg, ip administered twice a week for 3 weeks measured after 72 hrs of last dose; type: organism-based; set-up: dose 0.5-14.8 mg/kg, route intraperitoneal; details: in vivo; procedure, shortened: as §1
Mus musculus [6] = assay: Toxicity in BALB/c mouse assessed as effect on body weight at 0.5 to 14.8 mg/kg, ip administered twice a week for 3 weeks measured after 72 hrs of last dose; type: organism-based; set-up: dose 0.5-14.8 mg/kg, route intraperitoneal; details: in vivo; procedure, shortened: as §1
Mus musculus [7] = assay: Toxicity in BALB/c mouse assessed as increase in spleen weight at 0.5 to 14.8 mg/kg, ip administered twice a week for 3 weeks measured after 72 hrs of last dose; type: organism-based; set-up: dose 0.5-14.8 mg/kg, route intraperitoneal; details: in vivo; procedure, shortened: as §1
Mus musculus [8] = assay: Hepatotoxicity in BALB/c mouse assessed as liver ALT level at 0.5 to 14.8 mg/kg, ip administered twice a week for 3 weeks measured after 72 hrs of last dose; type: toxicity, organism-based; set-up: dose 0.5-14.8 mg/kg, route intraperitoneal; details: in vivo
Procedure, shortened: (§2)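 Male 6-week-old Balb/c mice dosed ip in PBS twice weekly for 3 weeks: 0.7–23 mg/kg (four levels) or 0.5–14.6/14.8 mg/kg. Killed 72 h after final dose. Plasma from cardiac-puncture blood, ALT on clinical bioanalyzer. Errors are SD.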

Mus musculus [9] = assay: Hepatotoxicity in BALB/c mouse assessed as liver ALT level at 0.7 to 23 mg/kg, ip administered twice a week for 3 weeks measured after 72 hrs of last dose; type: toxicity, organism-based; set-up: dose 0.7-23 mg/kg, route intraperitoneal; details: in vivo; procedure, shortened: as §2
Mus musculus [10] = assay: Toxicity in BALB/c mouse assessed as effect on liver weight at 0.7 to 23 mg/kg, ip administered twice a week for 3 weeks measured after 72 hrs of last dose; type: organism-based; set-up: dose 0.7-23 mg/kg, route intraperitoneal; details: in vivo; procedure, shortened: as §1
Mus musculus [11] = assay: Toxicity in BALB/c mouse assessed as effect on kidney weight at 0.7 to 23 mg/kg, ip administered twice a week for 3 weeks measured after 72 hrs of last dose; type: organism-based; set-up: dose 0.7-23 mg/kg, route intraperitoneal; details: in vivo; procedure, shortened: as §1
Mus musculus [12] = assay: Toxicity in BALB/c mouse assessed as effect on body weight at 0.7 to 23 mg/kg, ip administered twice a week for 3 weeks measured after 72 hrs of last dose; type: organism-based; set-up: dose 0.7-23 mg/kg, route intraperitoneal; details: in vivo; procedure, shortened: as §1

Structure (SMILES) | ED50 (Mus musculus [1]) | Tm (Nucleic Acid) | Activity [2] | IC50 [2] | Activity (Mus musculus [3]) | Activity (Mus musculus [4]) | Activity (Mus musculus [5]) | Activity (Mus musculus [6]) | Activity (Mus musculus [7]) | Activity (Mus musculus [1]) | Activity (Mus musculus [8]) | Activity (Mus musculus [9]) | Activity (Mus musculus [10]) | Activity (Mus musculus [11]) | Activity (Mus musculus [12])
Cc1cn([C@@H]2O[C@]3(CO)CNO[C@@H]2[C@@H]3OP(O)(=S)OC[C@]23CNO[C@@H]([C@H](n4cc(C)c(=O)[nH]c4=O)O2)[C@@H]3OP(O)(=S)OC[C@H]2O[C@@H](n3cc(C)c(=O)[nH]c3=O)C[C@@H]2OP(O)(=S)OC[C@H]2O[C@@H](n3cnc4c(N)ncnc43)[C@H](O)[C@@H]2OP(O)(=S)OC[C@H]2O[C@@H](n3cnc4c(=O)[nH]c(N)nc43)[C@H](O)[C@@H]2OP(O)(=S)OC[C@H]2O[C@@H](n3ccc(N)nc3=O)[C@H](O)[C@@H]2OP(O)(=S)OC[C@H]2O[C@@H](n3cnc4c(N)ncnc43)[C@H](O)[C@@H]2OP(O)(=S)OC[C@H]2O[C@@H](n3ccc(N)nc3=O)[C@H](O)[C@@H]2OP(O)(=S)OC[C@H]2O[C@@H](n3cc(C)c(=O)[nH]c3=O)C[C@@H]2OP(O)(=S)OC[C@H]2O[C@@H](n3cnc4c(=O)[nH]c(N)nc43)[C@H](O)[C@@H]2OP(O)(=S)OC[C@H]2O[C@@H](n3cnc4c(=O)[nH]c(N)nc43)[C@H](O)[C@@H]2OP(O)(=S)OC[C@H]2O[C@@H](n3ccc(N)nc3=O)[C@H](O)[C@@H]2OP(O)(=S)OC[C@]23CNO[C@@H]([C@H](n4cc(C)c(N)nc4=O)O2)[C@@H]3OP(O)(=S)OC[C@]23CNO[C@@H]([C@H](n4cc(C)c(=O)[nH]c4=O)O2)[C@@H]3O)c(=O)nc1N (some centres undefined) | > 37 mg/kg | 57.7 °C | Dose-dependent effect | 3.2 nM | inactive |  |  |  |  |  |  |  |  |  | 
Cc1cn([C@@H]2O[C@]3(CO)CN(C)O[C@@H]2[C@@H]3OP(O)(=S)OC[C@]23CN(C)O[C@@H]([C@H](n4cc(C)c(=O)[nH]c4=O)O2)[C@@H]3OP(O)(=S)OC[C@H]2O[C@@H](n3cc(C)c(=O)[nH]c3=O)C[C@@H]2OP(O)(=S)OC[C@H]2O[C@@H](n3cnc4c(N)ncnc43)[C@H](O)[C@@H]2OP(O)(=S)OC[C@H]2O[C@@H](n3cnc4c(=O)[nH]c(N)nc43)[C@H](O)[C@@H]2OP(O)(=S)OC[C@H]2O[C@@H](n3ccc(N)nc3=O)[C@H](O)[C@@H]2OP(O)(=S)OC[C@H]2O[C@@H](n3cnc4c(N)ncnc43)[C@H](O)[C@@H]2OP(O)(=S)OC[C@H]2O[C@@H](n3ccc(N)nc3=O)[C@H](O)[C@@H]2OP(O)(=S)OC[C@H]2O[C@@H](n3cc(C)c(=O)[nH]c3=O)C[C@@H]2OP(O)(=S)OC[C@H]2O[C@@H](n3cnc4c(=O)[nH]c(N)nc43)[C@H](O)[C@@H]2OP(O)(=S)OC[C@H]2O[C@@H](n3cnc4c(=O)[nH]c(N)nc43)[C@H](O)[C@@H]2OP(O)(=S)OC[C@H]2O[C@@H](n3ccc(N)nc3=O)[C@H](O)[C@@H]2OP(O)(=S)OC[C@]23CN(C)O[C@@H]([C@H](n4cc(C)c(N)nc4=O)O2)[C@@H]3OP(O)(=S)OC[C@]23CN(C)O[C@@H]([C@H](n4cc(C)c(=O)[nH]c4=O)O2)[C@@H]3O)c(=O)nc1N (some centres undefined) | 6 mg/kg | 58.6 °C | Dose-dependent effect | 2.5 nM | Active | Non-toxic | Non-toxic | Non-toxic | Toxic | Dose-dependent effect | Non-toxic |  |  |  | 
CON1C[C@@]2(COP(O)(=S)O[C@H]3[C@H]4ON(OC)C[C@@]3(COP(O)(=S)O[C@H]3[C@@H](O)[C@H](n5ccc(N)nc5=O)O[C@@H]3COP(O)(=S)O[C@H]3[C@@H](O)[C@H](n5cnc6c(=O)[nH]c(N)nc65)O[C@@H]3COP(O)(=S)O[C@H]3[C@@H](O)[C@H](n5cnc6c(=O)[nH]c(N)nc65)O[C@@H]3COP(O)(=S)O[C@H]3C[C@H](n5cc(C)c(=O)[nH]c5=O)O[C@@H]3COP(O)(=S)O[C@H]3[C@@H](O)[C@H](n5ccc(N)nc5=O)O[C@@H]3COP(O)(=S)O[C@H]3[C@@H](O)[C@H](n5cnc6c(N)ncnc65)O[C@@H]3COP(O)(=S)O[C@H]3[C@@H](O)[C@H](n5ccc(N)nc5=O)O[C@@H]3COP(O)(=S)O[C@H]3[C@@H](O)[C@H](n5cnc6c(=O)[nH]c(N)nc65)O[C@@H]3COP(O)(=S)O[C@H]3[C@@H](O)[C@H](n5cnc6c(N)ncnc65)O[C@@H]3COP(O)(=S)O[C@H]3C[C@H](n5cc(C)c(=O)[nH]c5=O)O[C@@H]3COP(O)(=S)O[C@H]3[C@H]5ON(OC)C[C@@]3(COP(O)(=S)O[C@H]3[C@H]6ON(OC)C[C@@]3(CO)O[C@H]6n3cc(C)c(N)nc3=O)O[C@H]5n3cc(C)c(=O)[nH]c3=O)O[C@H]4n3cc(C)c(N)nc3=O)O[C@@H](n3cc(C)c(=O)[nH]c3=O)[C@H](O1)[C@@H]2O (some centres undefined) | 8 mg/kg | 57.7 °C | Dose-dependent effect | 3.1 nM |  | Non-toxic | Non-toxic | Non-toxic | Toxic | Dose-dependent effect | Non-toxic |  |  |  | 
COCCO[C@@H]1[C@H](OP(O)(=S)OC[C@H]2O[C@@H](n3cc(C)c(=O)[nH]c3=O)C[C@@H]2OP(O)(=S)OC[C@H]2O[C@@H](n3cnc4c(=O)[nH]c(N)nc43)[C@H](OCCOC)[C@@H]2OP(O)(=S)OC[C@H]2O[C@@H](n3cc(C)c(N)nc3=O)[C@H](OCCOC)[C@@H]2OP(O)(=S)OC[C@H]2O[C@@H](n3cc(C)c(=O)[nH]c3=O)C[C@@H]2OP(O)(=S)OC[C@H]2O[C@@H](n3cnc4c(N)ncnc43)[C@H](O)[C@@H]2OP(O)(=S)OC[C@H]2O[C@@H](n3cnc4c(=O)[nH]c(N)nc43)[C@H](O)[C@@H]2OP(O)(=S)OC[C@H]2O[C@@H](n3cc(C)c(N)nc3=O)C[C@@H]2OP(O)(=S)OC[C@H]2O[C@@H](n3cc(C)c(N)nc3=O)C[C@@H]2OP(O)(=S)OC[C@H]2O[C@@H](n3cc(C)c(=O)[nH]c3=O)C[C@@H]2OP(O)(=S)OC[C@H]2O[C@@H](n3cc(C)c(N)nc3=O)C[C@@H]2OP(O)(=S)OC[C@H]2O[C@@H](n3cc(C)c(=O)[nH]c3=O)C[C@@H]2OP(O)(=S)OC[C@H]2O[C@@H](n3cnc4c(=O)[nH]c(N)nc43)[C@H](O)[C@@H]2OP(O)(=S)OC[C@H]2O[C@@H](n3cnc4c(=O)[nH]c(N)nc43)[C@H](O)[C@@H]2OP(O)(=S)OC[C@H]2O[C@@H](n3cnc4c(N)ncnc43)[C@H](O)[C@@H]2OP(O)(=S)OC[C@H]2O[C@@H](n3cc(C)c(=O)[nH]c3=O)C[C@@H]2OP(O)(=S)OC[C@H]2O[C@@H](n3cc(C)c(=O)[nH]c3=O)C[C@@H]2OP(O)(=S)OC[C@H]2O[C@@H](n3cc(C)c(=O)[nH]c3=O)C[C@@H]2OP(O)(=S)OC[C@H]2O[C@@H](n3cnc4c(=O)[nH]c(N)nc43)[C@H](OCCOC)[C@@H]2OP(O)(=S)OC[C@H]2O[C@@H](n3cnc4c(N)ncnc43)[C@H](OCCOC)[C@@H]2O)[C@@H](CO)O[C@H]1n1cc(C)c(N)nc1=O (some centres undefined) | 10 mg/kg | 67.9 °C | Dose-dependent effect | 1 nM |  |  |  |  |  |  |  | Non-toxic | Non-toxic | Non-toxic | Non-toxic
